Tests used:
Acetylcholinesterase = Acetylcholinesterase (Homo sapiens, UniProt P22303); experiment: In vitro inhibition of human erythrocyte Acetylcholinesterase.
Cholinesterase = Cholinesterase (Homo sapiens, UniProt P06276); experiment: In vitro inhibition of human serum Butyrylcholinesterase.
[1] = Compound was evaluated for equilibrium constant; format: ADME
Summary of the method: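 Stopped-time carbamoylation assay with human erythrocyte AChE and inhibitor at five concentrations in pH 8.0 assay buffer at 37 °C. After a few minutes, residual ATCh hydrolysis was read at 412 nm against a parallel no-inhibitor control. Fit R = R0·exp(−kobs·t) + R∞ gave kobs; KC came from the slope/intercept ratio of double-reciprocal kobs versus [I] plots.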

[2] = Compound was evaluated for rate constant (K3); format: ADME
[3] = Compound was evaluated for rate constant (K5); format: ADME

Sequence of Cholinesterase (P06276 whole entry): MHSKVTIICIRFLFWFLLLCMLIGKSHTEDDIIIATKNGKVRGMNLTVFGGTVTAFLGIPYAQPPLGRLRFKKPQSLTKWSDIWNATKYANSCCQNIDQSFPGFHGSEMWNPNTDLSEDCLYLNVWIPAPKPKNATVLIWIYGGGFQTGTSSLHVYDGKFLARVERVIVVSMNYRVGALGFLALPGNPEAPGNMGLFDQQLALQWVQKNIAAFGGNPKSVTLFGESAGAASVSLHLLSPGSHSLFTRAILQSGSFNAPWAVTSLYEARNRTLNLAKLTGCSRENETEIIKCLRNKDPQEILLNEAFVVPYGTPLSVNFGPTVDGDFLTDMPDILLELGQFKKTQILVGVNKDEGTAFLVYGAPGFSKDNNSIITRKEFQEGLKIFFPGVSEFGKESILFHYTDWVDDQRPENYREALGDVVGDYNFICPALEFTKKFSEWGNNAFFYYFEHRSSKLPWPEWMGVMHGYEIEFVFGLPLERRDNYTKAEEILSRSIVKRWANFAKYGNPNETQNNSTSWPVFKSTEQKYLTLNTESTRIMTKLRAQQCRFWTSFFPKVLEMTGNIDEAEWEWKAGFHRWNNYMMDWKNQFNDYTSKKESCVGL
Sequence of Acetylcholinesterase (P22303 whole entry): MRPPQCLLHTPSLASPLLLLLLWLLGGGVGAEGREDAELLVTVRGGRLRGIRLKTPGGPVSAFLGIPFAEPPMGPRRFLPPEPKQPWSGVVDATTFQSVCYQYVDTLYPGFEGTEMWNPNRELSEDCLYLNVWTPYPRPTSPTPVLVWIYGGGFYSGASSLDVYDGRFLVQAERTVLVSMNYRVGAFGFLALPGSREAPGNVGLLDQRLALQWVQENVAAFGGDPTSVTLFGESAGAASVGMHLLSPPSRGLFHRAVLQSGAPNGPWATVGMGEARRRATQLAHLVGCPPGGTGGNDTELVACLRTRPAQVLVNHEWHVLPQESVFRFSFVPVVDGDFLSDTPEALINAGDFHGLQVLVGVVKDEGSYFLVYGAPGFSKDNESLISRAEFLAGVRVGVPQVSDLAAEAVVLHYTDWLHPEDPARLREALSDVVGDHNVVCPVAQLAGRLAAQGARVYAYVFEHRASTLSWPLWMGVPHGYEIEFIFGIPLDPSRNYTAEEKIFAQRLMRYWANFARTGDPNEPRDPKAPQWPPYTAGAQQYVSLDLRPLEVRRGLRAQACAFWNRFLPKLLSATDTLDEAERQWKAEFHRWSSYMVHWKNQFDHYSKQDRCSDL

Compound	IC50 (Acetylcholinesterase) [nM]	IC50 (Cholinesterase) [nM]	Kc [1] [nM]	K3 [2] [min⁻¹]	K5 [3] [h⁻¹]
CNC(=O)Oc1cccc(CN(C)CCCOc2ccc(-c3ccccc3)cc2)c1	54.6	42.6	–	–	–
CNC(=O)Oc1cccc(CN(C)CCCCCCOc2ccc3c(=O)c4ccccc4oc3c2)c1	1.4	13.9	6.4	2.3	0.77
CN(CCCOc1ccc2c(=O)c3ccccc3oc2c1)Cc1cccc(OC(=O)NCCCCCCCCN2CCOCC2)c1	27.4	3.9	–	–	–
CN(CCCOc1ccc2c(=O)c3ccccc3oc2c1)Cc1cccc(OC(=O)NCCCCCCCCCN2CCOCC2)c1	29.3	–	–	–	–
CN(CCCOc1ccc2c(=O)c3ccccc3oc2c1)Cc1cccc(OC(=O)NCCCCCCCN2CCOCC2)c1	26.2	4.9	27.2	0.11	–
CN(CCCOc1ccc2c(=O)c3ccccc3oc2c1)Cc1cccc(OC(=O)NCCCCCCN2CCOCC2)c1	21.1	7.5	–	–	–
CNC(=O)Oc1cccc(CN(C)CCCOc2ccccc2)c1	79.6	24.8	–	–	–
CNC(=O)Oc1ccc2c(c1)CN(CCCOc1ccc3c(=O)c4ccccc4oc3c1)CC2	12.4	34.1	–	–	–
CNC(=O)Oc1cccc(CN(C)CCCOc2ccc3ccccc3c2)c1	82.6	205	–	–	–
CNC(=O)Oc1cccc(CN(C)CCCCCCCCCOc2ccc3c(=O)c4ccccc4oc3c2)c1	11.7	48.3	–	–	–
CNC(=O)Oc1cccc(CN(C)CCCCCCCOc2ccc3c(=O)c4ccccc4oc3c2)c1	0.32	16.5	–	–	–
CNC(=O)Oc1cccc(CN(C)CCCOc2cccc(Cc3ccccc3)c2)c1	–	22.1	–	–	–
CNC(=O)Oc1cccc(CN(C)CCCOc2ccc(C(=O)c3ccccc3)cc2)c1	5.4	24.5	–	–	–
CNC(=O)Oc1cccc(CN(C)CCCCCCCCCCOc2ccc3c(=O)c4ccccc4oc3c2)c1	21.8	31.6	–	–	–
CNC(=O)Oc1cccc(CN(C)CC#CCOc2ccc3c(=O)c4ccccc4oc3c2)c1	210	529	–	–	–
CNC(=O)Oc1cccc(CN(C)CCCCCCCCOc2ccc3c(=O)c4ccccc4oc3c2)c1	6.8	25.2	–	–	–
CNC(=O)Oc1ccc2c(c1)[C@]1(C)CCN(C)[C@@H]1N2C [PHYSOSTIGMINE]	–	–	33.5	0.41	0.43
